From paper PMC5604227 (Biochemistry, 2016)
Several values for one entry are separate records, joined by “and”; a condition that tells them apart may be missing. Equal entries are not always repeated.

Legend:
C146S TSase [1] = molecular target: T1, C146S TSase (Escherichia coli, UniProt P0A884, C146S); experiment: ITC of dUMP binding to C146S TSase; parameters: species or system E. coli
wild-type TSase [2] = molecular target: T2, wild-type TSase (Escherichia coli, UniProt P0A884); parameters: species or system E. coli
Outline: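 1H-13C HSQC of wild-type TSase with dUMP bound, U-[2H,13C,15N] ILV-methyl labelled (Ile δ1 only; Leu/Val one methyl protonated). Fraction of the covalently bound state taken from the relative intensities of its assigned resonances. Forward covalent-bond formation rate calculated from that fraction and a prior literature bond-breakage rate (H5 solvent exchange, 0.01 min−1, similar pH and temperature).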

[3] = tested on: TSase (wild-type and C146S); parameters: species or system E. coli
wild-type TSase [4] = molecular target: T2, wild-type TSase; conditions: ITC; cited from earlier work
C146S TSase [5] = molecular target: T1, C146S TSase; conditions: cited from earlier work
C146S-dUMP complex = C146S-dUMP complex (Escherichia coli, UniProt P0A884, C146S); type: binding, E. coli; conditions: 5 °C
[6] = C146S relative to wild-type, 25 °C

T1 sequence (P0A884 whole entry C146S): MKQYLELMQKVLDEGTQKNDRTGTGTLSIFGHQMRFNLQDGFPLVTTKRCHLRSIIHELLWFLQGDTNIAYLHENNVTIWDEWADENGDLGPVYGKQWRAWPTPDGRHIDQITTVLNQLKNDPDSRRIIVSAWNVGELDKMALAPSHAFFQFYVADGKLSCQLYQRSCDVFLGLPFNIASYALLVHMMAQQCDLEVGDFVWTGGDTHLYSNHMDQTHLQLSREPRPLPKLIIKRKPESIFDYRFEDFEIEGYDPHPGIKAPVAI
T2 sequence (P0A884 whole entry): as the sequence (P0A884 whole entry C146S) above, with S146C counted along it
Chain of C146S-dUMP complex (P0A884 whole entry C146S, one chain of several): as the sequence (P0A884 whole entry C146S) above

In the case of `O=c1ccn([C@H]2C[C@H](O)[C@@H](COP(=O)(O)O)O2)c(=O)[nH]1` [dUMP], the “fold weaker dUMP binding” value (C146S TSase [1]; [6]) is reported as 18 fold and 20 fold, the “ΔΔG°bind penalty for formation of the dUMP complex” value (C146S TSase [1]; [6]) is reported as 1.7 kcal/mol and the “change in TΔS° per binding event” value (C146S TSase [1]; C146S vs wild-type) is reported as ~1 kcal/mol. The “sum of calorimetric TΔΔS° values for both binding events” value (C146S TSase [1]; C146S vs wild-type) was -1.7 kcal/mol, the “fraction of covalently bound state” value (wild-type TSase [2]; wild-type dUMP complex, from resonance intensities) was 19% and ~20% and the “total TΔΔS°conf associated with binding both dUMP molecules” value ([3]; scaled to probes in the dimer, C146S vs wild-type) was -2.08 ± 0.18 kcal/mol. The “ΔS°conf opposing binding of each dUMP molecule” value ([3]; wild-type TSase) was ~1 kcal/mol, the “change in protonation state on binding (loss of proton per binding event)” value (wild-type TSase [4]) was “less than 0.1 proton” and the “fold weaker KD of C146S for dUMP than wild-type” value (C146S TSase [5]) was ~2 fold.
With `Cc1nc2ccc(CN(C)c3ccc(C(=O)N[C@@H](CCC(=O)O)C(=O)O)s3)cc2c(=O)[nH]1` [Raltitrexed] the “cooperativity ρ” value (C146S-dUMP complex) was 1.3 ± 0.3.
With `O=c1[nH]c(=O)n([C@H]2C[C@H](O)[C@@H](COP(=O)(O)O)O2)cc1F` [5F-dUMP] the “population of the minor (covalent) state relative to dUMP complex” value (wild-type TSase [2]; wild-type TSase complex) was “significantly increased”.
